According to ChEMBL document CHEMBL1821619 (Bioorg Med Chem Lett, 2011):

Tests used:
Histamine H3 receptor [1] = target: Histamine H3 receptor (Homo sapiens, UniProt Q9Y5N1); experiment: Displacement of [125I]Iodoproxyfan from recombinant human histamine H3 receptor expressed in HEK293 cells after 60 mins; format: cell-based
Mus musculus = experiment: Inverse agonist activity at histamine H3 receptor in po dosed Swiss mouse assessed as brain N-tele-methylhistamine level measured after 90 mins by enzyme immunoassay; format: functional; conditions: 1.5 h
How it was run: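 Compounds were given orally to at least 6 male Swiss mice per dose. Brain N-tele-methylhistamine was measured by enzyme immunoassay 90 min after dosing. Intrinsic activity was scaled to ciproxifan as the reference full inverse agonist. ED50 is given as mean ± SEM.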

CYP2C9 = CYP2C9 (Homo sapiens, UniProt P11712); experiment: Inhibition of CYP2C9 at 1 uM; format: ADME
Sequence of CYP2C9 (P11712 whole entry, canonical isoform): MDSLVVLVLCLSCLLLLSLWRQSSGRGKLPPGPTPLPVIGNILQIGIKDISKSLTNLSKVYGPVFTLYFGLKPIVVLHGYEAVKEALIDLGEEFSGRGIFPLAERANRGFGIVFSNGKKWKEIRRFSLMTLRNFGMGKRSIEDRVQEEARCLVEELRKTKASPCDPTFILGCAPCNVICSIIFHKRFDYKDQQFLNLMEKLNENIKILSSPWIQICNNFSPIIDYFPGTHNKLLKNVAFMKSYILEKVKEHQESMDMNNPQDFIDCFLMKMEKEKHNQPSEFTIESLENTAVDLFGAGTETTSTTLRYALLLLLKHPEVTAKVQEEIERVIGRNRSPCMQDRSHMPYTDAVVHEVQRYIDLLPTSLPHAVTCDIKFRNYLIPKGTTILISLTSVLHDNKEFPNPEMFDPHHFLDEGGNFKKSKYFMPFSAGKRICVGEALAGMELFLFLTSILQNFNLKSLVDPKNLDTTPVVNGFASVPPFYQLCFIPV
How it was run: (§1)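 Compounds were incubated at 37 ± 0.5 °C with agitation with human recombinant CYP isoforms, isoform-selective fluorescent substrates and an NADPH-generating system.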

CYP2D6 = CYP2D6 (Homo sapiens, UniProt P10635); experiment: Inhibition of CYP2D6 at 1 uM; format: ADME; how it was run: as §1
Sequence of CYP2D6 (P10635 whole entry): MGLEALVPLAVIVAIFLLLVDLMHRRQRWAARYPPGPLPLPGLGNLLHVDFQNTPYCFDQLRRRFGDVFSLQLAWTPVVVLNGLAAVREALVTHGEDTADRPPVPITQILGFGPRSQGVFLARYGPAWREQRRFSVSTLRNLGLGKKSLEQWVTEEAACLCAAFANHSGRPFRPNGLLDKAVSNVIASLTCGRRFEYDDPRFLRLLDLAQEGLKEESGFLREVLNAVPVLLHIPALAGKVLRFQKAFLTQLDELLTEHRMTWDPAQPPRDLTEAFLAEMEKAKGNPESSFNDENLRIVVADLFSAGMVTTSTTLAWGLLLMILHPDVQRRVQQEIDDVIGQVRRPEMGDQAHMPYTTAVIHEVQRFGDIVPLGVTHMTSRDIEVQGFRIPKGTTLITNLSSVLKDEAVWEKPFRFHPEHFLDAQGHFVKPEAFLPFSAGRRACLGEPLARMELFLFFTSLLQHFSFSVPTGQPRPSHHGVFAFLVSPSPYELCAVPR

CYP3A4 = CYP3A4 (Homo sapiens, UniProt P08684); experiment: Inhibition of CYP3A4 at 1 uM; format: ADME; how it was run: as §1
Sequence of CYP3A4 (P08684 whole entry): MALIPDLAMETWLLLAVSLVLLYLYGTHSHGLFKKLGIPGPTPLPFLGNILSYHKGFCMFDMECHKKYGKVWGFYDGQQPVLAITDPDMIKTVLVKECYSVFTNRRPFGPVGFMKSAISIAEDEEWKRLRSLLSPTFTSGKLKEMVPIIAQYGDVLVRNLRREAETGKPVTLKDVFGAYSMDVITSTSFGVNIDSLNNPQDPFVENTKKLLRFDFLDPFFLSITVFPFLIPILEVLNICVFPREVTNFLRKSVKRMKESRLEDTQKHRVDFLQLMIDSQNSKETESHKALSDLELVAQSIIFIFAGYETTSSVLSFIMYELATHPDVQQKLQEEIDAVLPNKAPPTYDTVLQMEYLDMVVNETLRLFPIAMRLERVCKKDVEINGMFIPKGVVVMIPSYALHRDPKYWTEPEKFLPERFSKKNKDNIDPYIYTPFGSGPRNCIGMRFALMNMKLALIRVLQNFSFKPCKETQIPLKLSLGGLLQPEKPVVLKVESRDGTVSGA

hERG (KCNH2) [2] = target: T1, hERG (KCNH2) (Homo sapiens, UniProt Q12809); experiment: Inhibition of human ERG expressed in HEK293 cells at 1 uM by patch clamp assay; format: cell-based; conditions: HEK293 cells expressing human ERG
T1 sequence (Q12809 whole entry): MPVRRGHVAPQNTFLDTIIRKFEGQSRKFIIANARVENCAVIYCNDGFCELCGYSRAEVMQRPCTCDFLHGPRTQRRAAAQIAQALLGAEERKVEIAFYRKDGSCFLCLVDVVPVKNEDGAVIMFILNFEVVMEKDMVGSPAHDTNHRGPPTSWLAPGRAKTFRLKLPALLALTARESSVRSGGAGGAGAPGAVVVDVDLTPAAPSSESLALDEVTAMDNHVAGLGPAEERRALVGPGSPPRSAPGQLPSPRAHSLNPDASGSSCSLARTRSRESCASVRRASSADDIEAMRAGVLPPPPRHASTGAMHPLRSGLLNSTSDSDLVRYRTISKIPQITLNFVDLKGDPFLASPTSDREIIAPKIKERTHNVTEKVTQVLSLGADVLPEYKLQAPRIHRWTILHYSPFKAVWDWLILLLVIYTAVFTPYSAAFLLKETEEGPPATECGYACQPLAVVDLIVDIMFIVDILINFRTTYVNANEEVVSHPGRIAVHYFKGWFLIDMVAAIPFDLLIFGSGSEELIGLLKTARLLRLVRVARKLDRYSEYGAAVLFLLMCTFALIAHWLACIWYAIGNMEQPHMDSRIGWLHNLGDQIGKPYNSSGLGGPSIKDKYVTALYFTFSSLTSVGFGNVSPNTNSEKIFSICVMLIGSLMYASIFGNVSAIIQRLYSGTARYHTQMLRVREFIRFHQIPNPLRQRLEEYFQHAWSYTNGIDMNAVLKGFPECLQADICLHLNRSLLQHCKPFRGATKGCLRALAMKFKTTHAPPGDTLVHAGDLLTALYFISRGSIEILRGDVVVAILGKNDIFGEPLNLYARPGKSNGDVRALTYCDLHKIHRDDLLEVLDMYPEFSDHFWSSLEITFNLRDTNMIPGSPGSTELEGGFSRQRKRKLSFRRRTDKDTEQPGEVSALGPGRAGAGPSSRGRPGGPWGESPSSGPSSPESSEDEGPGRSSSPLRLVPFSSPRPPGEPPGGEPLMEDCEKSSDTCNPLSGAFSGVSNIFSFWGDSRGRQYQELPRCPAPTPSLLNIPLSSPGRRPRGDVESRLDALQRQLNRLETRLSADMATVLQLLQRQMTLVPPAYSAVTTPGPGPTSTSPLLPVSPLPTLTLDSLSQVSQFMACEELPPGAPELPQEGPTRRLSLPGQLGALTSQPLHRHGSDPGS

Histamine H3 receptor [3] = target: Histamine H3 receptor (Mus musculus, UniProt P58406); experiment: Displacement of [125I]Iodoproxyfan from mouse brain cortex histamine H3 receptor after 60 mins; format: tissue-based
Sequence of Histamine H3 receptor (Mus musculus, UniProt P58406) (P58406 whole entry): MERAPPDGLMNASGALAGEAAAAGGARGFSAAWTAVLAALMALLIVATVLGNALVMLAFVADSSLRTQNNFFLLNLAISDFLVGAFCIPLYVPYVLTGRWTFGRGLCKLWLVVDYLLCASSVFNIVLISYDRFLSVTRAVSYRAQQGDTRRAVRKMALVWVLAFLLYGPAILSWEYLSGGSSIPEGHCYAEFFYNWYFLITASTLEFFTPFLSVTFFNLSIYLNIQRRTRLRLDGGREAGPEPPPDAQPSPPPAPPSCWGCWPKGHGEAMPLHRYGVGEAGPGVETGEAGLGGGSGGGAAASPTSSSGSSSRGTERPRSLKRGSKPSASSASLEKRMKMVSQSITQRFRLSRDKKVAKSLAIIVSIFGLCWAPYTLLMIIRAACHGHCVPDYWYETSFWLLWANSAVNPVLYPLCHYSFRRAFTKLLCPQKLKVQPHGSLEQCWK
How it was run: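 Competition binding used [125I]-iodoproxyfan against human recombinant H3R and native mouse brain cortex H3R. Ki values are means of at least two experiments run in duplicate or triplicate, reported as mean ± SEM.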

Liver = experiment: Metabolic stability in mouse liver microsomes at 100 nM upto 250 mins by LC-MS/MS; format: ADME, Microsome; conditions: 0.1 µM
How it was run: (§2)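 Compound at 100 nM was incubated with pooled human or mouse liver microsomes (0.5 mg/mL protein) plus NADP. Remaining compound was followed over time by LC-MS/MS.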

[4] = Ratio of AUC (0 to 8 hrs) in Swiss mouse brain to AUC (0 to 8 hrs) in Swiss mouse plasma at 10 mg/kg, po by LC-MS/MS; format: ADME, organism-based; design: dose 10 mg/kg, route oral; conditions: brain and plasma, read-out: Ratio AUC
How it was run: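 Male Swiss mice given single 10 mg/kg oral dose; plasma and brain tissue sampled over 0–8 h and drug quantified by LC-MS/MS; AUC0-8h computed for each matrix, ratio brain to plasma; mean ± SEM of 3 mice.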

[5] = AUC (0 to 8 hrs) in Swiss mouse brain at 10 mg/kg, po by LC-MS/MS; format: ADME, organism-based; design: time < 8 hr, dose 10 mg/kg, route oral
How it was run: (§3)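 Male Swiss mice received a single 10 mg/kg oral dose. Compound was quantified in plasma and brain tissue by LC-MS/MS over 8 h, and AUC0-8h was derived. Data are mean ± SEM of 3 mice.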

Cytochrome P450 3A4 = Cytochrome P450 3A4 (Homo sapiens, UniProt P08684); experiment: Inhibition of CYP3A4; format: ADME; how it was run: as §1
Sequence of Cytochrome P450 3A4 (P08684 whole entry): as the sequence (P08684 whole entry) above

[6] = AUC (0 to 8 hrs) in Swiss mouse plasma at 10 mg/kg, po by LC-MS/MS; format: ADME, organism-based; design: time < 8 hr, dose 10 mg/kg, route oral; how it was run: as §3
Liver microsomes = experiment: Metabolic stability in human liver microsomes at 100 nM upto 250 mins by LC-MS/MS; format: ADME, Microsome; conditions: 0.1 µM; how it was run: as §2
hERG (KCNH2) [7] = target: T1, hERG (KCNH2); experiment: Inhibition of human ERG expressed in HEK293 cells at 10 uM by patch clamp assay; format: cell-based; conditions: HEK293 cells expressing human ERG
Cytochrome P450 2C9 = Cytochrome P450 2C9 (Homo sapiens, UniProt P11712); experiment: Inhibition of CYP2C9; format: ADME; how it was run: as §1
Sequence of Cytochrome P450 2C9 (P11712 whole entry): as the sequence (P11712 whole entry, canonical isoform) above

Cytochrome P450 2D6 = Cytochrome P450 2D6 (Homo sapiens, UniProt P10635); experiment: Inhibition of CYP2D6; format: ADME; how it was run: as §1
Sequence of Cytochrome P450 2D6 (P10635 whole entry): as the sequence (P10635 whole entry) above

[8] = Tmax in Swiss mouse brain at 10 mg/kg, po by LC-MS/MS; format: ADME, organism-based; design: dose 10 mg/kg, route oral
[9] = AUC (0 to 3 hrs) in Swiss mouse plasma at 10 mg/kg, po by LC-MS/MS; format: ADME, organism-based; design: time < 3 hr, dose 10 mg/kg, route oral
[10] = AUC (0 to 3 hrs) in Swiss mouse brain at 10 mg/kg, po by LC-MS/MS; format: ADME, organism-based; design: time < 3 hr, dose 10 mg/kg, route oral
[11] = Tmax in Swiss mouse plasma at 10 mg/kg, po by LC-MS/MS; format: ADME, organism-based; design: dose 10 mg/kg, route oral

Sequence of Histamine H3 receptor (Homo sapiens, UniProt Q9Y5N1) (Q9Y5N1 whole entry): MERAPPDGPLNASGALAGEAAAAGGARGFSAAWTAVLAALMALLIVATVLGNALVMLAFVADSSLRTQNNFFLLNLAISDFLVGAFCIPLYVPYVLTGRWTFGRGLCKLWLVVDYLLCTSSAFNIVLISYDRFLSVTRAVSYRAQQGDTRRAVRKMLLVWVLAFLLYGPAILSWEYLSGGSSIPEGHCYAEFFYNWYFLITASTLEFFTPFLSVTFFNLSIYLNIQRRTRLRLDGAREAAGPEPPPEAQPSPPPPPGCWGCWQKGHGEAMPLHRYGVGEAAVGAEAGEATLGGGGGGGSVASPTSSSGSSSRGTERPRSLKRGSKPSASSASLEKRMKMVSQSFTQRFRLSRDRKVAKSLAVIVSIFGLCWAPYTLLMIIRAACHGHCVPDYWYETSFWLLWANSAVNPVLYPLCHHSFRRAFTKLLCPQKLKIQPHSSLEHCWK

| SMILES | Ki (Histamine H3 receptor [1]) | inhibition at 1 µM (CYP2C9) | inhibition at 1 µM (CYP2D6) | inhibition at 1 µM (CYP3A4) | Ki (Histamine H3 receptor [3]) | IC50 (Cytochrome P450 2C9) | other results |
| --- | --- | --- | --- | --- | --- | --- | --- |
| c1ccc(CN[C@H]2CC[C@@H](c3ccc(OCCCN4CCCCC4)cc3)CC2)cc1 | 0.29 nM | – | – | – | – | – | – |
| c1ccc2c(c1)CN([C@H]1CC[C@H](c3ccc(OCCCN4CCCCC4)cc3)CC1)C2 | 0.17 nM | 25.1% | 21.9% | 8.9% | 1.4 nM | – | – |
| CCCCN[C@H]1CC[C@H](c2ccc(OCCCN3CCCCC3)cc2)CC1 | 0.64 nM | 54.7% | -8.9% | 26.6% | – | 1000 nM | – |
| CCCCN[C@H]1CC[C@@H](c2ccc(OCCCN3CCCCC3)cc2)CC1 | 0.53 nM | 53.9% | 2.9% | 25.4% | – | 1000 nM | – |
| c1cc([C@H]2CC[C@@H](N3CCCC3)CC2)ccc1OCCCN1CCCCC1 | 0.33 nM | – | – | – | 1 nM | 22300 nM | IC50 (Cytochrome P450 3A4): 41700 nM; inhibition at 10 µM (hERG (KCNH2) [7]): 15%; inhibition at 1 µM (hERG (KCNH2) [2]): 11%; IC50 (Cytochrome P450 2D6): > 100000 nM |
| c1cc(OCCCN2CCCCC2)ccc1CN1CCCCC1 [JNJ-5207852] | – | – | – | – | – | – | Tmax [8]: 3 h; AUC(0-t) at 3 h [9]: 1040 ng·h/mL; AUC(0-t) at 3 h [10]: 1100 ng·h/mL; Tmax [11]: 0.5 h |
| CN([C@H]1CC[C@H](c2ccc(OCCCN3CCCCC3)cc2)CC1)S(=O)(=O)c1ccccc1 | 5.5 nM | – | – | – | – | – | – |
| O=C1CCC(c2ccc(OCCCN3CCCCC3)cc2)CC1 | 1.7 nM | 21.4% | 3.8% | 4.1% | – | – | – |
| c1ccc(CN[C@H]2CC[C@H](c3ccc(OCCCN4CCCCC4)cc3)CC2)cc1 | 0.26 nM | 47.8% | 20% | 39.9% | 2.1 nM | 1000 nM | – |
| c1cc([C@H]2CC[C@H](N3CCCC3)CC2)ccc1OCCCN1CCCCC1 | 0.25 nM | – | – | – | 0.33 nM | 15300 nM | ED50 (Mus musculus): 3 mg/kg; inhibition at 10 µM (hERG (KCNH2) [7]): 22%; inhibition at 1 µM (hERG (KCNH2) [2]): 14%; IC50 (Cytochrome P450 2D6): > 100000 nM |

Second part, led by results:

| Ki (Histamine H3 receptor [1]) | inhibition at 1 µM (CYP2C9) | inhibition at 1 µM (CYP2D6) | inhibition at 1 µM (CYP3A4) | Ki (Histamine H3 receptor [3]) | IC50 (Cytochrome P450 2C9) | SMILES | other results |
| --- | --- | --- | --- | --- | --- | --- | --- |
| 0.34 nM | – | – | – | – | – | c1cc([C@H]2CC[C@@H](N3CCC3)CC2)ccc1OCCCN1CCCCC1 | – |
| 0.64 nM | 33.5% | 1.4% | 5.2% | 1 nM | – | c1cc([C@H]2CC[C@H](N3CCCCC3)CC2)ccc1OCCCN1CCCCC1 | ED50 (Mus musculus): 4.2 mg/kg; inhibition at 1 µM (hERG (KCNH2) [2]): 42% |
| 0.92 nM | – | – | – | – | – | CN1CCN([C@H]2CC[C@@H](c3ccc(OCCCN4CCCCC4)cc3)CC2)CC1 | – |
| 0.92 nM | – | – | – | – | – | OC1CCN([C@H]2CC[C@@H](c3ccc(OCCCN4CCCCC4)cc3)CC2)CC1 | – |
| 0.41 nM | – | – | – | 1.6 nM | 44000 nM | c1cc([C@H]2CC[C@H](N3CCOCC3)CC2)ccc1OCCCN1CCCCC1 | Stability (Liver): Stable; Kp [4]: 7.4; ED50 (Mus musculus): 1.3 mg/kg; AUC(0-t) at 8 h [5]: 15600 ng·h/mL; IC50 (Cytochrome P450 3A4): 66200 nM; AUC(0-t) at 8 h [6]: 2110 ng·h/mL; Stability (Liver microsomes): Stable; inhibition at 10 µM (hERG (KCNH2) [7]): 34%; IC50 (Cytochrome P450 2D6): > 100000 nM |
| 0.57 nM | 3.4% | 15.7% | 3.3% | – | – | OC1CCN([C@H]2CC[C@H](c3ccc(OCCCN4CCCCC4)cc3)CC2)CC1 | – |
| – | – | – | – | 0.52 nM | 40700 nM | CN(C)[C@H]1CC[C@H](c2ccc(OCCCN3CCCCC3)cc2)CC1 | ED50 (Mus musculus): 3.7 mg/kg; IC50 (Cytochrome P450 3A4): 42600 nM; IC50 (Cytochrome P450 2D6): > 100000 nM |
| 0.67 nM | – | – | – | – | – | c1cc([C@H]2CC[C@@H](N3CCOCC3)CC2)ccc1OCCCN1CCCCC1 | – |
| 0.32 nM | 3.4% | 3.4% | 20.9% | 2.3 nM | – | CN1CCN([C@H]2CC[C@H](c3ccc(OCCCN4CCCCC4)cc3)CC2)CC1 | – |
| 3.2 nM | – | – | – | – | – | CN[C@H]1CC[C@H](c2ccc(OCCCN3CCCCC3)cc2)CC1 | – |
| 0.41 nM | – | – | – | – | – | c1ccc2c(c1)CN([C@H]1CC[C@@H](c3ccc(OCCCN4CCCCC4)cc3)CC1)C2 | – |
| – | – | – | – | 0.28 nM | 11300 nM | CN(C)[C@H]1CC[C@@H](c2ccc(OCCCN3CCCCC3)cc2)CC1 | ED50 (Mus musculus): 3.7 mg/kg; IC50 (Cytochrome P450 3A4): 50000 nM; IC50 (Cytochrome P450 2D6): > 100000 nM |
| 0.25 nM | -12.1% | 0.8% | 4.2% | 1.6 nM | – | c1cc([C@H]2CC[C@H](N3CCC3)CC2)ccc1OCCCN1CCCCC1 | ED50 (Mus musculus): 2.8 mg/kg; inhibition at 10 µM (hERG (KCNH2) [7]): 41% |
| 0.56 nM | 52.9% | -7.8% | 26.1% | – | – | CC1CCN([C@H]2CC[C@@H](c3ccc(OCCCN4CCCCC4)cc3)CC2)CC1 | – |
